Data on 26 compounds can be found in PubChem BioAssay AID449754 (Broad Institute, 2010).

Results filed as inconclusive are left out. Calls of active or inactive are those of the source.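 Rule for the calls: active = compounds whose fitted caspase activation AC50 is no more than tenfold above the top tested dose; inconclusive = flat fit with 30 to 70% activity, or a failed fit; inactive = the rest.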 Some results are limits rather than exact numbers.

This assay has as its system MEF Bax/Bak KO A1-BIM, caspase-Glo luminescence, 3 h. Kind of assay: caspase signal in Bax-Bak null A1-BIM cells – cell-based, Bax-Bak knockout MEF, A1-2A-BIM, luminescence, counter-screen for A1 inhibitor project, dose response (AID 449754).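 Note: counterscreen where caspase activation signals off-target toxicity not A1 inhibition.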 The method, boiled down:
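Material: Bax/Bak-knockout mouse embryonic fibroblasts expressing A1-2A-BIM; Quantity: 2500 cells per well, seeded one day before compound; Buffer or medium: RPMI-1640 growth medium with 10% FBS; Doses: 100 nL pinned compound per well; Times: 3 h compound at 37 °C, 1 h detection at RT; Signal: CaspaseGlo luminescence; Evaluation: caspase activity from luminescent signal.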
Background: A counterscreen serves to expose hits that act by an unwanted route or on another target.
For the compound `CCOc1ccc(NCc2cccn2-c2nnc(N3CCC(C(=O)NCCCN4CC(C)CC(C)C4)CC3)s2)cc1` (stereo unspecified), the AC50 (commonly the concentration giving half of the maximal activity seen) was > 35 µM (inactive).
As for `O=C1/C(=C/c2ccc(N3CCOCC3)o2)SC(=Nc2ccccc2)N1CCc1c[nH]c2ccccc12`, the figure is 6.82 µM; as for `CN(C)C/C=C(\c1ccc(Br)cc1)c1cccnc1`, > 35 µM (inactive); as for `CCc1ccccc1NC(=O)C(CC)Sc1nc2cc3c(cc2c(=O)n1Cc1ccco1)OCO3` (stereo unspecified), > 35 µM (inactive).
The result for `COc1cc(NC(=O)c2ccccc2)c(OC)cc1NC(=O)Cc1ccc(Br)cc1` reads > 35 µM (inactive); that for `CCOC(=O)c1c(C)oc2c1c(CN1CCN(C(=O)OCC)CC1)c(O)c1ccccc12`, 13 µM; that for `Cc1ccc(S(=O)(=O)N(C)Cc2ccc(C(=O)N/N=C/c3ccc(OC(F)F)cc3)cc2)cc1`, > 35 µM (inactive).
As for `COc1cc(/C=C(/C#N)C(=O)Nc2ccc(Cl)cc2)ccc1Oc1nc(Cl)ncc1F`, the figure is > 35 µM (inactive).
As for `CC(C)(C)c1ccc(C(=O)Nc2ccc(O)c3c(=O)cc(-c4cccc(Cl)c4)oc23)cc1`, the AC50 is > 35 µM (inactive).
As for `COc1ccccc1-c1cn[nH]c1-c1ccc(OCc2ccccc2)cc1O`, the figure is > 35 µM (inactive); as for `CCC(Sc1nc2cc3c(cc2c(=O)n1Cc1ccco1)OCO3)C(=O)Nc1cccc(OC)c1` (stereo unspecified), > 35 µM (inactive); as for `COc1ccc(Oc2cc(NC(=O)c3nn(C)cc3[N+](=O)[O-])cc([N+](=O)[O-])c2)cc1`, > 35 µM (inactive).
As for `CC(C)(C)C1CCc2onc(C(=O)Nc3cccc(O)c3)c2C1` (stereo unspecified), the figure is > 35 µM (inactive); as for `O=C(Nc1ccc(-c2nc3cc(NC(=O)c4cccs4)ccc3o2)cc1)c1cccs1`, > 35 µM (inactive); as for `Cn1c(=NC(=O)CCl)sc2ccccc21`, > 35 µM (inactive).
Turning to `CC1=CC(=O)C(C(C)C)=C/C1=N/OS(=O)(=O)c1ccccc1`, the AC50 is 7.41 µM.
As for `O=C(NCc1ccccc1Cl)c1cccc2c1C(=O)c1ccc(-c3ccc(OC(F)(F)F)cc3)cc1S2(=O)=O`, the figure is > 35 µM (inactive); as for `CC(=O)Nc1ncnc2c1c(-c1ccc(Cl)cc1)nn2C(C)(C)C`, > 35 µM (inactive).
Take `CCOc1cc(/C=N/Nc2cc(C)nc(-n3nc(C)cc3C)n2)ccc1O`: the AC50 is > 35 µM (inactive).
As for `COc1cc2ncnc(NCc3ccc(F)cc3)c2cc1OC`, the figure is > 35 µM (inactive).
As for `O=C(Nc1ccc2oc(-c3cccc(F)c3)nc2c1)c1ccccc1F`, the figure is > 35 µM (inactive); as for `O=C(Nc1ccc([N+](=O)[O-])cc1)C(Cc1ccccc1)N1C(=O)c2cccc3cccc(c23)C1=O` (stereo unspecified), > 35 µM (inactive).
The result for `COc1ccc2c(-c3cc4ccc(OCc5ccc(F)cc5)cc4oc3=O)cc(=O)oc2c1` reads 36.6 µM; that for `O=C1/C(=C\c2c(NCCOCCO)nc3ccccn3c2=O)SC(=S)N1Cc1ccco1`, > 35 µM (inactive).
Regarding `CC1=NNC(=O)/C1=C\c1cn(-c2ccccc2)nc1-c1cccs1`, the AC50 is 7.61 µM.
The result for `COc1ccc(-c2ccc3c(c2)S(=O)(=O)c2cccc(C(=O)NCCOc4ccccc4)c2C3=O)cc1OC` reads > 35 µM (inactive).
